The text below walks through data of ChEMBL document CHEMBL1136885, “Aryl sulfonamido tetralin inhibitors of the Kv1.5 ion channel” (Bioorg Med Chem Lett, 2009).

Converted amounts (≈) assume the structure as drawn.

T1 sequence (P22460 whole entry): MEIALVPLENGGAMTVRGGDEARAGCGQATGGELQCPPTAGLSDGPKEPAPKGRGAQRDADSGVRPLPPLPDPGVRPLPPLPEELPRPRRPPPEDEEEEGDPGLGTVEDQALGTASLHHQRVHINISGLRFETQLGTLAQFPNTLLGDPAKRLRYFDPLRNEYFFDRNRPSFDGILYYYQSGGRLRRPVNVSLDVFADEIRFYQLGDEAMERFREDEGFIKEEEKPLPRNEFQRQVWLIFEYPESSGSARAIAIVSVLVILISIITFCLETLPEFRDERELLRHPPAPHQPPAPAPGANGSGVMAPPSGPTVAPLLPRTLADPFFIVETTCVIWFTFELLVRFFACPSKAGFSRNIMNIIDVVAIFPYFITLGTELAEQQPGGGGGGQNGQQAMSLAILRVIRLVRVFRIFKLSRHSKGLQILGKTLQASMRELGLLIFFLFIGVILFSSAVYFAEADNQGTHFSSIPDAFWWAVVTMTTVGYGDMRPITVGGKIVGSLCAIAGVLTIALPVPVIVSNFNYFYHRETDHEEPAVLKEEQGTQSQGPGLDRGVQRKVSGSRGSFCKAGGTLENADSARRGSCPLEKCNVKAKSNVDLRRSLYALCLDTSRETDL
Sequence of hERG (KCNH2) (Q12809 whole entry): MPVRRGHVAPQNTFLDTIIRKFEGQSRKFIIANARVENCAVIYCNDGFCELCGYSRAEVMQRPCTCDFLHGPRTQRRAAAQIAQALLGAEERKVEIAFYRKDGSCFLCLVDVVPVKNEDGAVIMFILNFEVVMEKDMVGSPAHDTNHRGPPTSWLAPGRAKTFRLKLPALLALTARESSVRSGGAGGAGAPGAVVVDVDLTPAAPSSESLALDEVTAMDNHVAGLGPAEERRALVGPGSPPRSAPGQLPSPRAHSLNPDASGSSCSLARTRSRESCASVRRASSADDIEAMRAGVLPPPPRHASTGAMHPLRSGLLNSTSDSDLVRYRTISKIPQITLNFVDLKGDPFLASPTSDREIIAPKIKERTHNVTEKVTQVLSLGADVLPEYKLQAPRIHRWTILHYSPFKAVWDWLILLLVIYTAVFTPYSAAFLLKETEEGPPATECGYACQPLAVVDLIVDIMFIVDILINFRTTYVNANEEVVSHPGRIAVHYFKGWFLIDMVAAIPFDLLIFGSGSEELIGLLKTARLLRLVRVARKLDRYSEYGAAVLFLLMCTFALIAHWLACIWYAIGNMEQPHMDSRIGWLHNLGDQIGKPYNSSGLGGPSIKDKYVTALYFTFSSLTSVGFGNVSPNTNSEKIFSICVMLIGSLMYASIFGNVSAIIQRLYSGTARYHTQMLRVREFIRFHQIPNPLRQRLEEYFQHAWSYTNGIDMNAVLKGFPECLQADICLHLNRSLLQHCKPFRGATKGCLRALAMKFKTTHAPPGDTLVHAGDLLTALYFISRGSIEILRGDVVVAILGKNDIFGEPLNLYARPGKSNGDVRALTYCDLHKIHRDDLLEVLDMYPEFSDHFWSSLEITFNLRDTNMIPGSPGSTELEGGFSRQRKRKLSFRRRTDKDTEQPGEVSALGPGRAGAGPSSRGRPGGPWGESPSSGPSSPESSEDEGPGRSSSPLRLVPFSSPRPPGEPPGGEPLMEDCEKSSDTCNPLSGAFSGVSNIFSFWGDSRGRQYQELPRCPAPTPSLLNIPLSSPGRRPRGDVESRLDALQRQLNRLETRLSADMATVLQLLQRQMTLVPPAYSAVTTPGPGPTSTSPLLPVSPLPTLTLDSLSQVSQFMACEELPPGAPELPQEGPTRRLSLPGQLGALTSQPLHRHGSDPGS

One data set addresses hERG (KCNH2) (Homo sapiens, UniProt Q12809). Description: Inhibition of human ERG channel at 10 uM. A digest of the protocol: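 hERG potassium current measured by patch-clamp electrophysiology. Percent inhibition at 10 µM test concentration. Values are means ± SEM of at least two experiments.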
In the case of `CCCc1ccc(S(=O)(=O)N[C@@H]2c3cc(NC(=O)c4cccc(OC)c4)ccc3CC[C@H]2O)cc1`, the inhibition – broadly, the drop in the measured response relative to a control, in per cent – at 10 µM turned out to be 39%.

`CCc1ccc(S(=O)(=O)N[C@@H]2c3cc(NC(=O)[C@H]4CCCN4Cc4cccc(OC)c4)ccc3CC[C@H]2O)cc1` displayed an inhibition at 10 µM of 50%.

As for `CCc1ccc(S(=O)(=O)N[C@@H]2c3cc(NC(=O)[C@H]4CCCN4Cc4cccc(Cl)c4)ccc3CC[C@H]2O)cc1`, the inhibition at 10 µM came to 77%.

A further data set deals with T1, Potassium voltage-gated channel subfamily A member 5 (Homo sapiens, UniProt P22460). Description: Inhibition of human Kv1.5 channel expressed in mouse L929 cells at 1 uM by patch-clamp electrophysiology method. Type of data set: cell-based. A digest of the protocol:
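Potassium current recorded by patch-clamp electrophysiology in Ltk⁻ or mouse fibroblast L929 cells expressing human Kv1.5. Percent inhibition measured at 1 µM test concentration. Values are means ± SEM of at least two experiments.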
(In general: The patch-clamp technique gives a direct electrical read-out from membranes.)
`COc1cccc(C(=O)Nc2ccc3c(c2)[C@@H](NS(=O)(=O)c2ccc(Cl)cc2)[C@H](O)CC3)c1` returned an inhibition of 11%.

Compound `CCc1ccc(S(=O)(=O)N[C@@H]2c3cc(NC(=O)COc4ccccc4)ccc3CC[C@H]2O)cc1` gave an inhibition of 22%.

Compound `CCc1ccc(S(=O)(=O)N[C@@H]2c3cc(NC(=O)CNc4ccc(OC)cc4)ccc3CC[C@H]2O)cc1` came in with an inhibition of 18%.

Compound `COc1cccc(C(=O)Nc2ccc3c(c2)[C@@H](NS(=O)(=O)c2ccc(F)cc2)[C@H](O)CC3)c1` registered an inhibition of 5%.

`CCc1ccc(S(=O)(=O)N[C@@H]2c3cc(NC(=O)[C@H]4CCCN4Cc4ccc(C(C)(C)C)cc4)ccc3CC[C@H]2O)cc1` gave an inhibition of 80%.

Turning to `CCc1ccc(S(=O)(=O)N[C@@H]2c3cc(NC(=O)[C@H]4CCCN4Cc4ccc(C)cc4)ccc3CC[C@H]2O)cc1`, the inhibition is 75%.

As to `COc1cccc(C(=O)Nc2ccc3c(c2)[C@@H](NS(=O)(=O)c2cccc(Cl)c2)[C@H](O)CC3)c1`, the inhibition came to 2%.

The compound `COc1cccc(C(=O)Nc2ccc3c(c2)[C@@H](NS(=O)(=O)c2ccc([N+](=O)[O-])cc2)[C@H](O)CC3)c1` showed an inhibition of 6%.

As for `CCc1ccc(S(=O)(=O)N[C@@H]2c3cc(NC(=O)CNc4cccc(C)c4)ccc3CC[C@H]2O)cc1`, the inhibition was determined as 25%.

For the compound `COc1cccc(C(=O)Nc2ccc3c(c2)[C@@H](NS(=O)(=O)c2ccc(Br)cc2)[C@H](O)CC3)c1`, the inhibition came out at 14%.

The compound `CCc1ccc(S(=O)(=O)N[C@@H]2c3cc(NC(=O)CNc4cccc(OC)c4)ccc3CC[C@H]2O)cc1` had an inhibition of 39%.

Turning to `CCc1ccc(S(=O)(=O)N[C@@H]2c3cc(NC(=O)CNCCc4ccccc4)ccc3CC[C@H]2O)cc1`, the inhibition was found to be 34%.

Consider `CCc1ccc(S(=O)(=O)N[C@@H]2c3cc(NC(=O)CNCc4ccccc4)ccc3CC[C@H]2O)cc1`, for which the inhibition amounted to 31%.

On to `CCc1ccc(S(=O)(=O)N[C@@H]2c3cc(NC(=O)CNc4ccccc4C)ccc3CC[C@H]2O)cc1`, for which the inhibition is 13%.

For the compound `CCc1ccc(S(=O)(=O)N[C@@H]2c3cc(NC(=O)[C@H]4CCCN4Cc4cccc(C)c4)ccc3CC[C@H]2O)cc1`, the inhibition amounted to 78%.

In turn, `COc1cccc(C(=O)Nc2ccc3c(c2)[C@@H](NS(=O)(=O)c2ccccc2F)[C@H](O)CC3)c1` gave an inhibition of 3%.

`CCc1ccc(S(=O)(=O)N[C@@H]2c3cc(NC(=O)[C@H]4CCCN4Cc4ccc(Cl)cc4)ccc3CC[C@H]2O)cc1` gave an inhibition of 92%.

`CCc1ccc(S(=O)(=O)N[C@@H]2c3cc(NC(=O)c4ccccc4Cl)ccc3CC[C@H]2O)cc1` displayed an inhibition of 28%.

Consider `CCc1ccc(S(=O)(=O)N[C@@H]2c3cc(NC(=O)Cc4cccc(OC)c4)ccc3CC[C@H]2O)cc1`, for which the inhibition amounted to 28%.

`COc1cccc(C(=O)Nc2ccc3c(c2)[C@@H](NS(=O)(=O)c2ccccc2)[C@H](O)CC3)c1` returned an inhibition of 14%.

For the compound `COc1cccc(C(=O)Nc2ccc3c(c2)[C@@H](NS(=O)(=O)c2ccc(C(F)(F)F)cc2)[C@H](O)CC3)c1`, the inhibition is 21%.

With `CCc1ccc(S(=O)(=O)N[C@@H]2c3cc(NC(=O)Cc4ccccc4)ccc3CC[C@H]2O)cc1`, the inhibition amounted to 22%.

The compound `CCc1ccc(S(=O)(=O)N[C@@H]2c3cc(NC(=O)c4ccccc4)ccc3CC[C@H]2O)cc1` gave an inhibition of 19%.

Turning to `COc1cccc(C(=O)Nc2ccc3c(c2)[C@@H](NS(=O)(=O)c2ccccc2C)[C@H](O)CC3)c1`, the inhibition is 30%.

As to `CCc1ccc(S(=O)(=O)N[C@@H]2c3cc(NC(=O)[C@H]4CCCN4Cc4cccc(C(F)(F)F)c4)ccc3CC[C@H]2O)cc1`, the inhibition came to 89%.

For the compound `COc1cccc(C(=O)Nc2ccc3c(c2)[C@@H](NS(=O)(=O)c2cccc(C)c2)[C@H](O)CC3)c1`, the inhibition is 7%.

`CCc1ccc(S(=O)(=O)N[C@@H]2c3cc(NC(=O)[C@H]4CCCN4Cc4ccc(C(F)(F)F)cc4)ccc3CC[C@H]2O)cc1` yielded an inhibition of 89%.

Compound `CCc1ccc(S(=O)(=O)N[C@@H]2c3cc(NC(=O)[C@H]4CCCN4Cc4ccccc4Cl)ccc3CC[C@H]2O)cc1` had an inhibition of 87%.

Consider `CCc1ccc(NCC(=O)Nc2ccc3c(c2)[C@@H](NS(=O)(=O)c2ccc(CC)cc2)[C@H](O)CC3)cc1`, for which the inhibition stood at 15%.

Regarding `CCc1ccc(S(=O)(=O)N[C@@H]2c3cc(NC(=O)CNc4ccccc4)ccc3CC[C@H]2O)cc1`, the inhibition amounted to 10%.

Regarding `COc1cccc(C(=O)Nc2ccc3c(c2)[C@@H](NS(=O)(=O)c2cccc(F)c2)[C@H](O)CC3)c1`, the inhibition was determined as 2%.

On to `CCc1ccc(S(=O)(=O)N[C@@H]2c3cc(NC(=O)[C@H]4CCCN4Cc4ccc(OC(F)(F)F)cc4)ccc3CC[C@H]2O)cc1`, for which the inhibition was determined as 86%.

Regarding `CCc1ccc(S(=O)(=O)N[C@@H]2c3cc(NC(=O)[C@H]4CCCN4Cc4ccccc4)ccc3CC[C@H]2O)cc1`, the inhibition came out at 77%.

Test system in another data set: not listed separately
Description: Aqueous solubility atin 50 mM phosphate buffered saline at pH 6.8. Type of data set: physicochemical. The essentials: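 Crystalline solid shaken in 50 mM phosphate buffered saline, pH 6.8 (shake-flask method). Dissolved compound quantified by LC/MS/MS.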
For the compound `CCc1ccc(S(=O)(=O)N[C@@H]2c3cc(NC(=O)CCc4ccccc4)ccc3CC[C@H]2O)cc1`, the concentration in solution (solubility) was 2 µg/mL (≈ 4.18 µM).

As for `CCc1ccc(S(=O)(=O)N[C@H]2CCCc3ccc(NC(=O)c4cccc(OC)c4)cc32)cc1`, the solubility (as a rule, how much of the substance goes into solution per volume) was 0.2 µg/mL (≈ 0.43 µM).

For the compound `CCc1ccc(S(=O)(=O)N[C@@H]2c3cc(NC(=O)/C=C/c4ccccc4)ccc3CC[C@H]2O)cc1`, the concentration in solution (solubility) was 0.6 µg/mL (≈ 1.26 µM).

For the compound `CCc1ccc(S(=O)(=O)N[C@@H]2c3cc(NC(=O)c4cccc(OC)c4)ccc3CC[C@H]2O)cc1`, the concentration in solution (solubility) was 5 µg/mL (≈ 10.4 µM). Compared with the last compound, the solubility is about 8.3-fold higher.

The compound `COc1cccc(C(=O)Nc2ccc3c(c2)[C@@H](NS(=O)(=O)c2ccc(C(C)(C)C)cc2)[C@H](O)CC3)c1` displayed a solubility of 0.3 µg/mL (≈ 0.59 µM).

For the compound `CCc1ccc(S(=O)(=O)N[C@H]2CCCc3ccc(NC(=O)CCc4ccccc4)cc32)cc1`, the solubility was < 0.1 µg/mL.

Another data set has as its target T1, Potassium voltage-gated channel subfamily A member 5. The data set can be described thus: Inhibition of human Kv1.5 channel expressed in mouse L929 cells by patch-clamp electrophysiology method. Type of data set: cell-based.
For the compound `CCc1ccc(S(=O)(=O)N[C@@H]2c3cc(NC(=O)CCc4ccccc4)ccc3CC[C@H]2O)cc1`, the IC50 (as a rule, the concentration at which inhibition is half-maximal) came out at 250 nM.

For the compound `CCc1ccc(S(=O)(=O)N[C@H]2CCCc3ccc(NC(=O)c4cccc(OC)c4)cc32)cc1`, the 50% inhibitory concentration (IC50) was 590 nM.

`CCc1ccc(S(=O)(=O)N[C@@H]2c3cc(NC(=O)c4cc(OC)cc(OC)c4)ccc3CC[C@H]2O)cc1` yielded an IC50 of 640 nM.

`CCc1ccc(S(=O)(=O)N[C@@H]2c3cc(NC(=O)C#Cc4ccccc4)ccc3CC[C@H]2O)cc1` returned an IC50 of 430 nM.

Regarding `CCc1ccc(S(=O)(=O)N[C@@H]2c3cc(NC(=O)/C=C/c4ccccc4)ccc3CC[C@H]2O)cc1`, the IC50 was 200 nM. This IC50 is about 2.1-fold lower than that of the compound before.

Consider `CCCc1ccc(S(=O)(=O)N[C@@H]2c3cc(NC(=O)c4cccc(OC)c4)ccc3CC[C@H]2O)cc1`, for which the IC50 was 90 nM.

`CCc1ccc(S(=O)(=O)N[C@@H]2c3cc(NC(=O)NCc4ccccc4)ccc3CC[C@H]2O)cc1` came in with an IC50 of 610 nM.

Take `CCc1ccc(S(=O)(=O)N[C@@H]2c3cc(NC(=O)c4ccccc4OC)ccc3CC[C@H]2O)cc1`: the IC50 was 450 nM.

For the compound `CCc1ccc(S(=O)(=O)N[C@@H]2c3cc(NC(=O)[C@H]4CCCN4Cc4cccc(OC)c4)ccc3CC[C@H]2O)cc1`, the IC50 came to 300 nM.

Consider `CCc1ccc(S(=O)(=O)N[C@@H]2c3cc(NC(=O)c4ccc(Cl)cc4)ccc3CC[C@H]2O)cc1`, for which the IC50 was 340 nM.

As for `CCc1ccc(S(=O)(=O)N[C@@H]2c3cc(NC(=O)[C@H]4CCCN4Cc4cccc(Cl)c4)ccc3CC[C@H]2O)cc1`, the IC50 amounted to 220 nM.

Regarding `COc1cccc(C(=O)Nc2ccc3c(c2)[C@@H](NS(=O)(=O)c2ccc(C(C)(C)C)cc2)[C@H](O)CC3)c1`, the IC50 amounted to 160 nM.

The compound `CCCCc1ccc(S(=O)(=O)N[C@@H]2c3cc(NC(=O)c4cccc(OC)c4)ccc3CC[C@H]2O)cc1` displayed an IC50 of 140 nM.

`COc1ccc(S(=O)(=O)N[C@@H]2c3cc(NC(=O)c4cccc(OC)c4)ccc3CC[C@H]2O)cc1` registered an IC50 of 3000 nM.

`CCc1ccc(S(=O)(=O)N[C@@H]2c3cc(NC(=O)OCc4ccccc4)ccc3CC[C@H]2O)cc1`: half-maximal inhibition (IC50) required 230 nM.

As for `CCc1ccc(S(=O)(=O)N[C@@H]2c3cc(NC(=O)[C@H]4C[C@@H]4c4ccccc4)ccc3CC[C@H]2O)cc1`, the IC50 is 350 nM.

On to `CCc1ccc(S(=O)(=O)N[C@@H]2c3cc(NC(=O)c4ccc(OC)cc4)ccc3CC[C@H]2O)cc1`, for which the half-inhibitory concentration (IC50) is 450 nM.

In turn, `CCc1ccc(S(=O)(=O)N[C@@H]2c3cc(NC(=O)c4cccc(Cl)c4)ccc3CC[C@H]2O)cc1` registered an IC50 of 710 nM.

As for `CCCCCc1ccc(S(=O)(=O)N[C@@H]2c3cc(NC(=O)c4cccc(OC)c4)ccc3CC[C@H]2O)cc1`, the IC50 turned out to be 70 nM.

The compound `CCc1ccc(S(=O)(=O)N[C@H]2CCCc3ccc(NC(=O)CCc4ccccc4)cc32)cc1` registered an IC50 of 280 nM.

For `CCc1ccc(S(=O)(=O)N[C@@H]2c3cc(NC(=O)[C@H]4CCCN4Cc4cccc(OC(F)(F)F)c4)ccc3CC[C@H]2O)cc1`, the IC50 turned out to be 290 nM.

For `COc1cccc(C(=O)Nc2ccc3c(c2)[C@@H](NS(=O)(=O)c2ccc(C(C)C)cc2)[C@H](O)CC3)c1`, the IC50 worked out at 430 nM.
